Hits are enriched below; roughly 2.4% of the tested compounds scored in any of these assays.
MPTP block: inhibitors of mitochondrial permeability transition pore; isolated mouse mitochondria, Ca2+ swelling absorbance, 30 min; 360,000 compounds, 1.4% hits; inhibition, % at 10 µM;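 active = inhibition of 50% or more, scaled per plate between neutral and stimulator controls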
Jurkat NFkB inh: inhibitors of the PMA/ionomycin-induced NF-kB reporter in Jurkat cells | PMA/ionomycin-induced NF-kB luciferase reporter, luminescence | inhibition, % at 4 µM | 330,000 compounds, 0.53% hits | AID 435003; in the data active = inhibition above about 50%
NR2E3 ag-1: NR2E3 (human) agonism; Q9Y5X4; GST-NR2E3/biotin-RetCOR TR-FRET, 1536-well; inhibition of corepressor binding, % at 4.78 µM; 320,000 compounds, 0.12% hits; AID 2300;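 active = percent inhibition above the cutoff of mean plus 3 SD of all tested compounds, set per screening campaign, cut at about 20% in these data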
Target sequence (Q9Y5X4 whole entry, looked up): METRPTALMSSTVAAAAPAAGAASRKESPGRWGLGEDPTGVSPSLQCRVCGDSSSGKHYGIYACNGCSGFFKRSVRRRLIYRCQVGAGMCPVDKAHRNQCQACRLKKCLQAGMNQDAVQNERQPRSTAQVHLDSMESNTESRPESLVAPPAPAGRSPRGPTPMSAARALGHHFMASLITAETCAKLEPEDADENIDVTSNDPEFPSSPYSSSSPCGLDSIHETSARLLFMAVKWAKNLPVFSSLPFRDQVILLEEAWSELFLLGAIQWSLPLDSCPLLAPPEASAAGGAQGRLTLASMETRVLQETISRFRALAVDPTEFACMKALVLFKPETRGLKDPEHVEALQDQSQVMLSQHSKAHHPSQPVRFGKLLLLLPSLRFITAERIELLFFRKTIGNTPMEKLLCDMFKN
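Material: NR2E3–RetCOR corepressor complex / Amount: 1.35 nM GST-NR2E3 / Medium: Tris pH 7.5 / Compound: single nominal compound dose of 4.8 µM / Incubation: 5 h at 4 °C / Technique: TR-FRET, Eu(K)-anti-GST donor, streptavidin-D2 acceptor, ex 340, em 617/671 nm / Read-out basis: percent loss of FRET ratio relative to control wells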
aDG glyco up: alpha-DG glycosylation activation. Pro5-aDG cells, alpha-DG glycosylation AlphaScreen (IIH6); 0% Pro5, 100% B10-LARGE cell signal. activation, % at 10 µM. 360,000 compounds, 0.22% hits;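 active = activation of at least 8% versus controls, or a plate z-score of at least 8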;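 note: Pro5 are CHO cells carrying HIG-tagged alpha-DG that lacks glycosylation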
NR2E3 ag-2: human photoreceptor-specific nuclear receptor agonism; CHO-S Gal4-NCOR/VP16-NR2E3 two-hybrid, luciferase; Q9Y5X4; inhibition of corepressor binding, % at 3.98 µM; 360,000 compounds, 0.35% hits;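 active = inhibition above the mean of all tested compounds plus 3 SD, cut at about 70% in these data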;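 note: higher means lower luciferase signal from less NR2E3 corepressor binding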
697 NFkB inh: lowers PMA/ionomycin-induced NF-kB signal in 697 B cells. inhibition, % at 4 µM. 330,000 compounds, 0.33% hits. 697 B-cell NF-kB luciferase reporter, 16 h; in the data active = inhibition above about 35%
Jurkat NFkB conf: inhibitors of the PMA/ionomycin-induced NF-kB reporter in Jurkat cells, retest | inhibition, % at 4 µM | Jurkat NF-kB luciferase, 16 h | 2,700 compounds, 27% hits | shares compounds with Jurkat NFkB inh;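 active = inhibition reaching about 45% at 4 µM in either replicate, limit read from the data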
Each line names hits and unclear results; the compound was inactive in the other large screens (follow-up assays come after a bar, where shown).

O=c1cc(-c2cccc(F)c2)[nH]c2ccccc12	Jurkat NFkB inh 72.4 | Jurkat NFkB conf 62.2
CC1(C(=O)Nc2ccc3c(c2)OCCO3)CSCC(=O)N1CCCn1ccnc1 (stereo not given)	none (no result: Jurkat NFkB inh, NR2E3 ag-1, NR2E3 ag-2, 697 NFkB inh)
Cc1cccc(N2CCN(C(=O)c3c(-c4ccccc4Cl)noc3C)CC2)c1C	Jurkat NFkB inh 67 | Jurkat NFkB conf 51
Cc1cn2nc(N)c3ccccc3c2n1	none
O=S(=O)(c1ccc(NC(=S)NN=C(Cc2ccccc2)Cc2ccccc2)cc1)N1CCOCC1	none
Fc1ccc(Nc2ccc3ccccc3n2)c(F)c1	none | Jurkat NFkB conf inactive
CCOc1ccc(NS(=O)(=O)c2ccc(C(=O)N3CC(C)OC(C)C3)cc2)cc1 (stereo not given)	none
COc1cccc(-c2cc(=O)c3cc(NC(=O)c4ccccc4)ccc3[nH]2)c1	Jurkat NFkB inh 89.5 | Jurkat NFkB conf 51.8
COC(=O)c1cc(OC)c(OC)cc1NC(=S)NC(=O)c1ccco1	Jurkat NFkB inh 85 | Jurkat NFkB conf inactive
Cc1ccc(C)c(CSc2nc3[nH]ncc3c(=O)[nH]2)c1	Jurkat NFkB inh 65.9 | Jurkat NFkB conf inactive
CCOC(=O)c1c(S(=O)(=O)Nc2ccccn2)c(C)n(C)c1C	none
CCCCc1c(-c2ccccc2)ncn1CCc1ccccc1OC	none (no result: Jurkat NFkB inh, NR2E3 ag-1, 697 NFkB inh)
CCCC(=O)Nc1cccc(NC(=O)Cc2ccc(Cl)cc2)c1	none (no result: Jurkat NFkB inh, NR2E3 ag-1, 697 NFkB inh)
O=C(CSc1ccc(F)cc1)NC12CC3CC(CC(C3)C1)C2	none
CCn1c2ccccc2c2cc(NC(=O)CNCc3ccccc3OC)ccc21	Jurkat NFkB inh 53 | Jurkat NFkB conf inactive
CC1(C)Cc2c(sc(NC(=O)COc3cccc4ccccc34)c2C#N)C(C)(C)N1	Jurkat NFkB inh 87.4 | Jurkat NFkB conf 62.4
CC(C(=O)Nc1ccc2c(c1)OCCO2)c1ccc([N+](=O)[O-])cc1 (stereo not given)	none
COc1ccc(NC(=O)c2cc(F)cc(F)c2)cc1S(=O)(=O)N1CCCCC1	none (no result: NR2E3 ag-1)
O=C(Nc1ccc(N2CCOCC2)cc1)c1cccc(S(=O)(=O)N2CCC(Cc3ccccc3)CC2)c1	none
CC(C)N(C(=O)COC(=O)c1cccc(C(=O)OCC(=O)N(C(C)C)C(C)C)n1)C(C)C	none
COc1ccc2c(c1)C(=O)N1[C@H]3c4cc(Br)ccc4OC[C@@H]3[C@H](c3ccccc3)[C@]1(C)C(=O)N2	Jurkat NFkB inh 51.7 | Jurkat NFkB conf 52.6
COc1ccc(N2CCN(C(=O)[C@@H]3CCCN3C3=NS(=O)(=O)c4ccccc43)CC2)cc1	none
Cc1ccc(NC(=O)Nc2ccc3c(c2)OCO3)cc1F	none | Jurkat NFkB conf inactive
CN(C)C(=O)CSc1nc2ccc(C(=O)c3ccccc3)cc2[nH]1	none
Cc1nnc(NC(=O)CSc2ncnc3c2cnn3-c2ccccc2C)s1	none
Cc1ccc(/C=N/NC(=O)c2ccc3ccccc3c2)s1	Jurkat NFkB inh 52 | Jurkat NFkB conf inactive
Cc1ccc(N(Cc2cc3ccccc3[nH]c2=O)S(=O)(=O)c2ccccc2)cc1	Jurkat NFkB inh 85 | Jurkat NFkB conf inactive
COc1ccc(/C=C2\CCCC3C2=NN(C(=O)CSc2ncn[nH]2)C3c2ccc(OC)cc2)cc1 (stereo not given)	Jurkat NFkB inh 61.2 | Jurkat NFkB conf inactive
O=[N+]([O-])c1ccc(CN2CCN(c3ccc([N+](=O)[O-])cc3)CC2)cc1	Jurkat NFkB inh 60 | Jurkat NFkB conf inactive
CN1C2=CC=CC=CC2=[N+](C)C12C([N+](=O)[O-])=CC(=[N+]([O-])[O-])C=C2[N+](=O)[O-] (stereo not given)	Jurkat NFkB inh 72.6 | Jurkat NFkB conf inactive
COc1ccc(-c2csc(NC(=O)CN3C(=O)NC4(CCCC4)C3=O)n2)cc1OC	none
CCOc1ccccc1C1CC(=O)Nc2cc3c(cc21)OCO3 (stereo not given)	Jurkat NFkB inh 63.1 | Jurkat NFkB conf 60.5
Cc1ccsc1/C=N/Nc1ccc(F)cc1F	none
O=C1CCCc2nc3c(cc21)C(O)Oc1c-3ccc2ccccc12 (stereo not given)	none | Jurkat NFkB conf inactive
COc1ccc(C(=O)NN/C(=N/S(=O)(=O)c2ccc(C)cc2)c2ccccc2)cc1	none | Jurkat NFkB conf inactive

High-throughput results from PubChem BioAssay.
